Measured values pooled from the literature.
STK38: Serine/threonine-protein kinase 38 (STK38, Homo sapiens, UniProt Q15208)
Nos2: Nitric oxide synthase, inducible (Nos2, Mus musculus, UniProt P29477)

| Structure (SMILES) | target | read-out | action | method | concentration | endpoint | result |
| --- | --- | --- | --- | --- | --- | --- | --- |
| C#Cc1n[nH]c2c(-c3cn(C(C)c4ccccn4)c(=O)[nH]c3=O)cc(F)cc12 (centres unmarked) | Proto-oncogene tyrosine-protein kinase receptor Ret (RET, Homo sapiens, UniProt P07949, V804L) | enzyme activity | inhibitor |  | 1 µM | inhibition | 4.9% |
| Cc1nn(C)cc1-c1nc2c(N3CCN(Cc4ccc(Cl)cc4)CC3)c(Cl)cnc2[nH]1 | STK38 | binding |  | competition with immobilised ligand | 1 µM | remaining binding | 86% |
| c1ccc(C(NCCNC(c2ccccc2)c2ccccc2)c2ccccc2)cc1 | Nos2 | enzyme activity | inhibitor |  | 10 µM | inhibition | 3% |
| Cc1sc2c(c1C)C(c1ccc(Cl)cc1)=N[C@@H](CC(=O)OC(C)(C)C)c1nnc(C)n1-2 | Stimulator of interferon genes protein (STING1, Homo sapiens, UniProt Q86WV6, H232R) | thermal stability |  | DSF | 50 µM | ΔTm | -0.5 °C |
| COc1cc(Nc2ncc(F)c(Nc3ccc4c(n3)NC(=O)C(C)(C)O4)n2)cc(OC)c1OC | Citron Rho-interacting kinase (CIT, Homo sapiens, UniProt O14578) | binding |  |  | 10 µM | inhibition | 99% |
| COc1ncccc1-c1cnn2ccc(N3CCN(C(=O)OC(C)C)CC3)nc12 | STK38 | binding |  | competition with immobilised ligand | 1 µM | remaining binding | 84% |
| C[C@H](C(=O)N[C@H]1COc2ccccc2[C@@H]1S(C)(=O)=O)c1ccc(F)cc1 | Nos2 | enzyme activity | inhibitor |  | 10 µM | inhibition | 3% |
| Nc1ncc(-c2nc(N3CCOCC3)nc(N3CCOCC3)n2)c(C(F)F)n1 | Proto-oncogene tyrosine-protein kinase receptor Ret (RET, Homo sapiens, UniProt P07949, M918T) | binding |  | competition with immobilised ligand | 10 µM | remaining binding | 78% |
